In paper PMC3619423 (Experimental eye research, 2013):
Entries after “also recorded” stand apart in the source; their conditions may differ. No end group written: not given here.

Columns and labels:
[1] = tested on: bovine lens protease-rich fraction; assay: Hydrolysis of MCA-62-70 substrate by lens protease in the presence of inhibitors; type: biochemical; settings: for inhibition of MCA-62-70 hydrolysis: pre-incubated 30 min at 37 °C
[2] = tested on: Arg-MCA hydrolyzing activity (aminopeptidase activity); assay: Arg-MCA hydrolysis; type: biochemical, bovine
protease-rich human = settings: 37 °C, up to 5 h
[3] = tested on: bovine lens extracts (outer cortical, inner cortical, nuclear); assay: MCA-62-70 hydrolytic activity in regions of bovine lens; type: biochemical; settings: 1 mg protein extract, 37 °C
Outline: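 Decapsulated bovine lenses stirred at 4 °C in 50 mM sodium phosphate, 150 mM NaCl, pH 7.2, dissolving outer cortex (about a third of wet weight), then inner cortex (about a third); remaining nucleus homogenised. Each fraction centrifuged 30,000 × g, 30 min; supernatant (1 mg protein) incubated with 25 μg MCA-62-70, 2 h, 37 °C; fluorescence read before and after (ex 326, em 398 nm).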

[4] = tested on: human lens extracts (cortical, nuclear); assay: MCA-62-70 hydrolytic activity in human lenses of different age; type: biochemical; settings: for total protease activity (MCA-62-70 hydrolyzed): water-soluble proteins
Outline: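 Cortical and nuclear regions of frozen young, middle-aged and old human lenses separated by dissection; water-soluble extracts (1 mg protein) incubated with 25 μg MCA-62-70 substrate, 2 h, 37 °C. Fluorescence read before and after (ex 326, em 398 nm). Amount hydrolysed taken from a standard curve of trypsin-digested substrate; average ± SE of four independent experiments; one-way ANOVA with Tukey's test.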

[5] = tested on: peptidase-rich fraction of bovine lens extract
[6] = bovine, 37 °C
[7] = bovine lens extract containing 5 mg protein; settings: 37 °C, up to 16 h

Which “inhibition of MCA-62-70 hydrolysis” value ([1]; 500 μM) does the source give for `O=c1oc(Cl)c(Cl)c2ccccc12` [3,4-DCI] here?
The value was “up to 85%”.

With `CC(C)C[C@H](NC(=O)[C@@H](O)[C@H](N)Cc1ccccc1)C(=O)O` [Bestatin, reference compound] as the molecule, how does the “inhibition of Arg-MCA hydrolyzing activity (aminopeptidase activity)” value ([2]; protease preparation treated with bestatin) read?
The value was “complete inhibition”.

For `O=C(O)CN(CCN(CC(=O)O)CC(=O)O)CC(=O)O` [EDTA, ethylene diamine tetraacetic acid], which “inhibition of MCA-62-70 hydrolysis” value ([1]; concentration not given) is on record?
Its value is 50%.

Which “inhibition of MCA-62-70 hydrolysis” value ([1]; concentration not given) does the source give for `O=C(O)CN(CCOCCOCCN(CC(=O)O)CC(=O)O)CC(=O)O` [EGTA, ethylene glycol tetraacetic acid] here?
Its value is 50%.

For `NC(=O)CI` [Iodoacetamide], which “Relative activity (%)” value [1] is on record?
Its value is 97%.

Which fragment found (protease-rich human) does the source give for MCA-SEVRSDRD[Lys(Dnp)]RR-NH2 here?
The fragment found was “MCA-62-68 (MCA-SEVRSDR); also recorded: MCA-62-65 (MCA-SEVR); also recorded: MCA-62-66 (MCA-SEVRS), major”.

With “MCA-SEVRSDRD[Lys(Dnp)]RR-NH2 [MCA-62-70]” as the molecule, how does the “enzymatic activity (MCA-62-70 hydrolysis)” value ([3]; bovine lens inner cortex) read?
Its value is 0.10 ± 0.01 nmoles/hr/mg protein.

What about the “enzymatic activity (MCA-62-70 hydrolysis)” value ([3]; bovine lens nuclear region) of the same molecule?
The value was 0.04 ± 0.003 nmoles/hr/mg protein.

What about the “enzymatic activity (MCA-62-70 hydrolysis)” value ([3]; bovine lens outer cortical region) of the same molecule?
The value was 0.58 ± 0.04 nmoles/hr/mg protein.

What about the “share of total lens enzymatic activity in the cortical region” value ([4]; human lens cortical region, all age groups) of the same molecule?
The value was about 90%.

And the “total protease activity (MCA-62-70 hydrolyzed)” value (from here on “total protease activity”) ([4]; middle-aged (40 ± 2 years) human lenses)?
Its value is 7.26 ± 0.83 n moles/h.

And the “total protease activity” value ([4]; older (60 ± 2 years) human lenses)?
The value was 5.49 ± 0.29 nmol/h.

What about the “total protease activity” value ([4]; young (20 ± 2 years) human lenses) of the same molecule?
The value was 8.84 ± 0.96 nmol/h.

With RPPGFSPFR [bradykinin, Bradykinin] as the molecule, how does the “hydrolysis after 2 h” value [5] read?
The value was “complete hydrolysis”.

What about the “slowing of hydrolysis rate versus peptide incubated alone” value [5] of the same molecule?
The value was 40%.

With SDRDKFVIFLDVKHF as the molecule, how does the not cleaved [6] read?
Its not cleaved is “αA-66-80 was not hydrolyzed”.

Which fragment found [7] does the source give for Succinyl-DVKHFSPEDK-Biotin here?
Its fragment found is “αA-76-78; also recorded: αA-76-80; also recorded: αA-76-82, major”.

Which fragment found [7] does the source give for Succinyl-ISEVRSDRDK-Biotin here?
The fragment found was “αA-61-65; also recorded: αA-61-66”.

With “α-crystallin: bovine lens α-crystallin, molecular chaperone protein added to the peptidase incubations” as the molecule, how does the “increase of Arg-MCA hydrolysis by peptidase-rich bovine lens fraction” value ([2]; addition of 12.5 nmoles α-crystallin, data not shown) read?
The value was about 4 fold.
